In ChEMBL document CHEMBL1125911, “Synthesis and biological activity of new HMG-CoA reductase inhibitors. 3. Lactones of 6-phenoxy-3,5-dihydroxyhexanoic acids” (J Med Chem, 1991):

Key:
Sus scrofa [1] = species on record: Sus scrofa; assay: In vitro inhibition of Cu2+ catalyzed LDL oxidation; assay type: functional
How it was run: (§1)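 Porcine plasma LDL isolated by sequential ultracentrifugation (density 1.019-1.063 g/mL), dialysed against PBS pH 7.4, then diluted to 0.1 mg/mL protein. Preincubated 1 h at 37 °C under N2 with compound in ethanol. Oxidised with 5 μM Cu2+ for 2 h at 37 °C in air. Fluorescence read at ex 365/em 430 nm.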

Sus scrofa [2] = species on record: Sus scrofa; assay: Compound was tested for inhibition of Cu2+ catalyzed LDL oxidation and the potency relative to terbufucine was determined; assay type: functional; how it was run: as §1
Rattus norvegicus [3] = species on record: Rattus norvegicus; assay: Compound was tested for inhibition of microsomal lipid peroxidation and the potency relative to terbufucine was determined; assay type: functional
How it was run: (§2)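 Rat liver microsomes in 50 mM Tris-HCl pH 7.4 with 100 mM KCl and 6.0 mM MgCl2, final protein 0.4 mg/mL. Peroxidation was started with ADP (2 mM)/FeCl3 (10 μM) plus an NADPH-regenerating system. Incubation 30 min at 37 °C with shaking. Thiobarbituric acid reactive substances were read at 535 nm.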

Rattus norvegicus [4] = species on record: Rattus norvegicus; assay: In vitro inhibition of microsomal lipid peroxidation at 10e-5 M conc.; assay type: functional; how it was run: as §2
Rattus norvegicus [5] = species on record: Rattus norvegicus; assay: In vitro inhibition of microsomal lipid peroxidation; assay type: functional; how it was run: as §2
[6] = target: T1, 3-hydroxy-3-methylglutaryl-coenzyme A reductase (Homo sapiens) (UniProt P04035); assay: (§3) Inhibition of HMG-CoA reductase compared to mevinolin.; assay type: functional
T1 sequence (whole entry): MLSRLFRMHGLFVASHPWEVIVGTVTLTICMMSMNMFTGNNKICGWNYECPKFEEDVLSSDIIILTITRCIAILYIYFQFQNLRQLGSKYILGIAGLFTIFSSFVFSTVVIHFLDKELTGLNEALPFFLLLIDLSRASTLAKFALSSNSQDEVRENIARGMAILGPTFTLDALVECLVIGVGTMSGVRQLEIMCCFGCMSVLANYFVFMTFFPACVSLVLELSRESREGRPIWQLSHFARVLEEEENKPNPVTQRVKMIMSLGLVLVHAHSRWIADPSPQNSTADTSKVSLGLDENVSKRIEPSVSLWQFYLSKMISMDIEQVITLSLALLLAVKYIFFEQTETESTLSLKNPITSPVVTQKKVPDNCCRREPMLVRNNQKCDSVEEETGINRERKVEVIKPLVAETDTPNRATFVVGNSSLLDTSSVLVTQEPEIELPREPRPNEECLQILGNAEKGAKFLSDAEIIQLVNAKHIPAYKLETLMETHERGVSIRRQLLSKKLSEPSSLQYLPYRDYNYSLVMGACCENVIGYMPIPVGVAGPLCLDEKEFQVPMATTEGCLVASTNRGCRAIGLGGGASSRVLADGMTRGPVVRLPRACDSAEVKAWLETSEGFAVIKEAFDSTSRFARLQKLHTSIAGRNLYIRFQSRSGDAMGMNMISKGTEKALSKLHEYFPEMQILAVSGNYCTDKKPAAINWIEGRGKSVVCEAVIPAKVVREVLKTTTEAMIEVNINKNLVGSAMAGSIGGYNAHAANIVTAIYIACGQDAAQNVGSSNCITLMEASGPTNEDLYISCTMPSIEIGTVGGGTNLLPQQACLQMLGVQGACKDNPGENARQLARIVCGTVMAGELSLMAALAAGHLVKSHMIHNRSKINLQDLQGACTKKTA
How it was run: (§4)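 Solubilized, partially purified rat liver HMG-CoA reductase. IC50 from four or five inhibitor concentrations. Relative potency compared IC50 with mevinolin (set to 100), corrected for molecular weight.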

Rattus norvegicus [7] = assay: Compound was tested for effect on serum HDL after oral administration of 100 mg/kg in male rats; assay type: functional
How it was run: (§5)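 Male HOE:WISKf (SPF 71) rats, initial body weight over 180 g, n = 10 per group, dosed once daily in the morning by gavage in polyethylene glycol 400 for 7 days; controls received vehicle. Fasted after last dose, bled retroorbitally 24 h later under mild ether. Liver and body weight recorded. Pooled group serum was ultracentrifuged into VLDL (<1.006), LDL (1.006-1.04) and HDL (1.04-1.21). Values are % change versus control.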

Rattus norvegicus [8] = assay: Compound was tested for effect on serum LDL after oral administration of 30 mg/kg in male rats; assay type: functional; how it was run: as §5
Rattus norvegicus [9] = assay: Compound was tested for effect on serum LDL after oral administration of 100 mg/kg in male rats; assay type: functional; how it was run: as §5
Rattus norvegicus [10] = assay: Compound was tested for effect on body weight after oral administration of 30 mg/kg in male rats.; assay type: functional; how it was run: as §5
Rattus norvegicus [11] = assay: Compound was tested for effect on serum HDL after oral administration of 30 mg/kg in male rats; assay type: functional; how it was run: as §5
Rattus norvegicus [12] = assay: Compound was tested for effect on serum VLDL after oral administration of 30 mg/kg in male rats; assay type: functional; how it was run: as §5
Rattus norvegicus [13] = assay: Compound was tested for effect on body weight after oral administration of 100 mg/kg in male rats.; assay type: functional; how it was run: as §5
Rattus norvegicus [14] = assay: Compound was tested for effect on liver weight after oral administration of 30 mg/kg in male rats.; assay type: functional; how it was run: as §5
[15] = target: T2, 3-hydroxy-3-methylglutaryl-coenzyme A reductase (Rattus norvegicus) (UniProt P51639); assay: as §3; how it was run: as §4
T2 sequence (whole entry): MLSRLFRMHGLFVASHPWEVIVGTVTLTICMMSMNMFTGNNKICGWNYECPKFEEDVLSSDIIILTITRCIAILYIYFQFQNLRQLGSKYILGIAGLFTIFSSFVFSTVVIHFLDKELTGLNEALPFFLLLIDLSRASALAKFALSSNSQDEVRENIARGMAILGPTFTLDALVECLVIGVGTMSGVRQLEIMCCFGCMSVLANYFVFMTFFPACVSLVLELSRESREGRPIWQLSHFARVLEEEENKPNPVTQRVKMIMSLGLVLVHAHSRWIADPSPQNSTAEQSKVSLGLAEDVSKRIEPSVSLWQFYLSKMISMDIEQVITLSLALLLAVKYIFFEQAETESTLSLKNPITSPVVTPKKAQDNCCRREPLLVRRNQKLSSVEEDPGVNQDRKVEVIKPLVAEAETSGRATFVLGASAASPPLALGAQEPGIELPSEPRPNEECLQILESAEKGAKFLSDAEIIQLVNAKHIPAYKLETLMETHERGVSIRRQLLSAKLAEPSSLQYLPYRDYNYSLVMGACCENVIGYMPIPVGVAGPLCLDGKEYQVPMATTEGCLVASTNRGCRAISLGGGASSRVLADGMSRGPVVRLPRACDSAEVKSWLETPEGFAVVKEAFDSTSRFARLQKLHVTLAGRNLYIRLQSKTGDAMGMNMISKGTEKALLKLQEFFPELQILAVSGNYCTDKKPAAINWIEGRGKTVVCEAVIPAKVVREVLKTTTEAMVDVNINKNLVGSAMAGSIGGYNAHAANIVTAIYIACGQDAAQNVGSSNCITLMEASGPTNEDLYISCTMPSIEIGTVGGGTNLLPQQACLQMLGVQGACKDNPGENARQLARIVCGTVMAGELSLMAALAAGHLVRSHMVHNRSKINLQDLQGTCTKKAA

Rattus norvegicus [16] = assay: Compound was tested for effect on serum VLDL after oral administration of 100 mg/kg in male rats; assay type: functional; how it was run: as §5
[17] = target: T3, 3-hydroxy-3-methylglutaryl-coenzyme A reductase (Homo sapiens, UniProt P04035); assay: Inhibition of the incorporation of sodium [14C]acetate into cholesterol in HEP G2 cells.; assay type: functional, cell-based, HepG2
T3 sequence (P04035 whole entry): T1 sequence (whole entry)

[18] = target: T4, 3-hydroxy-3-methylglutaryl-coenzyme A reductase (Rattus norvegicus, UniProt P51639); assay: In vitro inhibition of HMG-CoA reductase in solubilized rat liver.
T4 sequence (P51639 whole entry): T2 sequence (whole entry)

Rattus norvegicus [19] = assay: Compound was tested for effect on liver weight after oral administration of 100 mg/kg in male rats.; assay type: functional; how it was run: as §5
Oryctolagus cuniculus [20] = assay: Tested in vivo for hypocholesterolemic activity by measuring its ability to decrease serum total cholesterol, after oral administration of 10 mg/kg body wt. per day in normolipidemic NZW rabbits; assay type: functional
How it was run: (§6)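 NZW rabbits (n = 5 or 6) dosed orally daily for 10 days. Serum total cholesterol reported as % change versus control. For 20 mg/kg, that dose was given on days 11-20 after 10 mg/kg, with the value read on day 20. Error given as SEM.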

Rattus norvegicus [21] = assay: In vivo inhibition of hepatic cholesterol de novo synthesis in rat after oral administration of 5 mg/kg dose; assay type: functional
Rattus norvegicus [22] = species on record: Rattus norvegicus; assay: Potency relative to mevinolin was determined with respect to IC50. […]; assay type: functional
Oryctolagus cuniculus [23] = assay: Tested in vivo for hypocholesterolemic activity by measuring its ability to decrease serum total cholesterol, after oral administration of 5 mg/kg body wt. per day in normolipidemic NZW rabbits; assay type: functional; how it was run: as §6
Sus scrofa [24] = species on record: Sus scrofa; assay: In vitro inhibition of Cu2+ catalyzed LDL oxidation at 10e-5 M conc.; assay type: functional; how it was run: as §1
Oryctolagus cuniculus [25] = assay: Tested in vivo for hypocholesterolemic activity by measuring its ability to decrease serum total cholesterol, after oral administration of 50 mg/kg body wt. per day in normolipidemic NZW rabbits; assay type: functional; how it was run: as §6
[26] = target: T4, 3-hydroxy-3-methylglutaryl-coenzyme A reductase; assay: In vitro inhibition of solubilized HMG-CoA reductase in rat liver.

Compound | IC50 (Sus scrofa [1]) [nM] | IC50 (Rattus norvegicus [5]) [nM] | Relative potency [6] | IC50 [17] [nM] | IC50 [18] [nM] | Relative potency (Sus scrofa [2]) | Relative potency (Rattus norvegicus [3]) | inhibition (Rattus norvegicus [4]) [%] | Cholesterol (Rattus norvegicus [21]) [%] | Relative potency (Rattus norvegicus [22]) | also measured
CC(=O)Oc1c(-c2ccc(F)cc2)c(C(C)C)c(O)c(C(C)C)c1C(C)C | 150 | 2800 | – | – | – | 73 | 4 | 98 | – | – | –
CC(C)c1cc(C(C)(C)C)cc(-c2ccc(F)cc2)c1OCC1C[C@@H](O)CC(=O)O1 (stereo not given in full) | – | – | – | – | – | – | – | – | 95.7 | 6 | Change (Oryctolagus cuniculus [20]): -15%
CC(C)c1c(O)c(C(C)C)c(C(C)C)c(OCC(O)C[C@@H](O)CC(=O)[O-])c1-c1ccc(F)cc1.[Na+] (stereo not given in full) | 1100 | – | 900 | 5.6 | 20 | 10 | < 0.1 | 27 | – | – | Relative potency [15]: 34
CC(C)c1cc(-c2ccc(F)cc2)c(OCC2C[C@@H](O)CC(=O)O2)c(C(C)C)c1 (stereo not given in full) | – | – | 250 | 1.8 | – | – | – | – | 11.4 | 103 | Change (Oryctolagus cuniculus [20]): -30%
Cc1cc(C)c(OCC2C[C@@H](O)CC(=O)O2)c(C(c2ccc(F)cc2)c2ccc(F)cc2)c1 (stereo not given in full) | – | – | – | – | – | – | – | – | 71.6 | 33 | Change (Oryctolagus cuniculus [25]): -19%
CC(C)c1cc(-c2ccccc2)nc(-c2ccc(F)cc2)c1/C=C/[C@@H](O)C[C@@H](O)CC(=O)O | – | – | – | – | – | – | – | – | – | – | IC50 [26]: 3 nM

Second part, led by results:

IC50 (Sus scrofa [1]) [nM] | IC50 (Rattus norvegicus [5]) [nM] | Relative potency [6] | IC50 [17] [nM] | IC50 [18] [nM] | Compound | Relative potency (Sus scrofa [2]) | Relative potency (Rattus norvegicus [3]) | inhibition (Rattus norvegicus [4]) [%] | Cholesterol (Rattus norvegicus [21]) [%] | Relative potency (Rattus norvegicus [22]) | also measured
– | 2700 | < 3 | > 1700 | 30 | CC(C)c1cc(SC(C)(C)Sc2cc(-c3ccc(F)cc3)c(OCC(O)C[C@@H](O)CC(=O)[O-])c(C(C)C)c2)cc(-c2ccc(F)cc2)c1[O-].[Na+].[Na+] (stereo not given in full) | – | 4 | – | – | – | Change (Rattus norvegicus [7]): -3%; Change (Rattus norvegicus [8]): -26%; Change (Rattus norvegicus [9]): -16%; Change (Rattus norvegicus [10]): 5%; Change (Rattus norvegicus [11]): 13%; Change (Rattus norvegicus [12]): 12%; Change (Rattus norvegicus [13]): 5%; Change (Rattus norvegicus [14]): 3%; Relative potency [15]: 15; Change (Rattus norvegicus [16]): 13%; Change (Rattus norvegicus [19]): 1%
> 10000 | – | 10000 | 0.5 | 6 | CC(C)c1cc(Sc2ccc(F)cc2)cc(-c2ccc(F)cc2)c1OCC(O)C[C@@H](O)CC(=O)[O-].[Na+] (stereo not given in full) | 0.1 | < 0.1 | < 10 | – | – | Change (Oryctolagus cuniculus [23]): -46%; inhibition at 10 µM (Sus scrofa [24]): 41%
1000 | 3000 | – | – | – | CC(C)c1cc(Sc2ccc(F)cc2)cc(-c2ccc(F)cc2)c1O | 11 | 3 | 95 | – | – | –
